These results are taken from ChEMBL document CHEMBL1140898, “Targeting the fatty acid biosynthesis enzyme, beta-ketoacyl-acyl carrier protein synthase III (PfKASIII), in the identification of novel antimalarial agents” (J Med Chem, 2009).

Data set [1] is described as follows: Inhibition of Plasmodium falciparum KAS3 expressed in Escherichia coli assessed as transfer of [1-14C]acetyl-CoA to [1-14C]acetyl-ACP. The essentials:
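Recombinant 6xHIS-tagged P. falciparum KASIII and 6xHIS-ACP expressed in E. coli and purified. Radiometric filter assay of [1-14C]-acetyl-CoA transfer to ACP, 25 min at 37 °C, quenched with 10% TCA. Product captured on P81 cellulose filters, washed with TCA and counted by scintillation. […] IC50 by variable-slope nonlinear regression, curves accepted at R2 >0.80.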

The test system of data set [2] is Plasmodium falciparum. The data set can be described thus: Antimalarial activity against […] by [3H]hypoxanthine uptake. The class given is functional, organism-based.
For data set [3], the system named is Plasmodium falciparum. The experiment in a line: Antimalarial activity against […] by [3H]hypoxanthine uptake. It is filed as functional, organism-based.
For data set [4], the system named is Plasmodium falciparum. The data set can be described thus: Antimalarial activity against Plasmodium falciparum TM91C235 by [3H]hypoxanthine uptake. The class given is functional, organism-based.
A short description of data set [5]: Cytotoxicity against mouse J774.G8 cells after 72 hrs by MTS assay. The class given is cell-based. In short, it runs like this: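 Murine J774 macrophage subclone G8 grown in DMEM with 10% fetal calf serum, 2 mM L-glutamine, 50 μg/mL gentamicin, 5% CO2, 37 °C. Seeded at 1 × 10^4 cells/well and left 24 h. Compound dilutions in medium or vehicle added, then 72 h exposure. MTS tetrazolium added for 1–2 h at 37 °C, OD read at 490 nm. Vehicle control values subtracted.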
Background: Formazan colour is commonly taken as a measure of viable cells.

A short description of data set [6]: Therapeutic index, ratio of IC50 for mice (Mus musculus) J774.G8 cells to IC50 for chloroquine-resistant Plasmodium falciparum W2. The settings on record: J774.G8 cells versus Plasmodium falciparum W2.

Each structure is given as a SMILES string.

Usually IC50 stands for the point on the concentration scale where inhibition reaches its midpoint. Turning to `Oc1ccccc1SSc1ccccc1O`, the IC50 in data set [1] is 1.9 µM; in data set [2], 15 µM; in data set [3] it was 14.9 µM.

`O=[N+]([O-])c1c(Cl)sc(Cl)c1S(=O)(=O)Nc1ccc(C(F)(F)F)cc1`: the half-inhibitory concentration (IC50) in data set [1] amounted to 0.28 µM; in data set [2], 16.4 µM; in data set [3], 15.4 µM.

For `Nc1ccc(S(=O)(=O)c2cc(O)ccc2O)cc1`, the IC50 in data set [1] was 63.8 µM; in data set [2], 3.6 µM; in data set [3], 0.79 µM; in data set [4], 5.3 µM; in data set [5] it was over 1890 µM. In addition, the selectivity ratio in data set [6] is over 472.

On to `Cc1ccc(S(=O)(=O)c2ccccc2)cc1`, for which the IC50 in data set [1] was determined as 158 µM; in data set [2], 68.9 µM; in data set [3], 35.7 µM; in data set [4], 112 µM; in data set [5], 134 µM. In data set [6], the selectivity ratio was found to be 1.9.

Take `Cc1cc(O)c(O)c(S(=O)(=O)c2ccc(N)cc2)c1`: the IC50 stood at 27.2 µM in data set [1]; 23.6 µM in data set [2]; 19.7 µM in data set [3]; 3.4 µM in data set [4]; 27.6 µM in data set [5]. For the same compound, in data set [6], the selectivity ratio was found to be 1.2.

Take `Cc1ccc(S(=O)(=O)c2cc(O)ccc2O)cc1`: the IC50 in data set [1] is 193 µM; in data set [2], 64.3 µM; in data set [3] it was 37.8 µM; in data set [4], 60.5 µM; in data set [5], over 1890 µM. For the same compound, the selectivity ratio in data set [6] is over 29.6.

`Cc1ccc(S(=O)(=O)c2ccc3ccccc3c2)cc1`: the IC50 in data set [1] is 53.7 µM; in data set [2] it was over 230 µM; in data set [3], over 230 µM; in data set [4] it was over 230 µM; in data set [5] it was over 1770 µM.

As to `c1ccc(SSc2ccccc2)cc1`, the IC50 in data set [1] turned out to be 0.65 µM; in data set [2] it was 6.7 µM; in data set [3], 5 µM; in data set [5], 124 µM. In data set [6], the selectivity ratio was found to be 12.4.

As for `O=C(O)c1ccc(NS(=O)(=O)c2ccccc2)cc1O`, the concentration for half-maximal inhibition (IC50) was 5 µM in data set [1], over 12.7 µM in data set [2], over 12.7 µM in data set [3] and over 2540 µM in data set [5].

As for `Oc1ccc2ccccc2c1SSc1c(O)ccc2ccccc12`, the IC50 is 0.13 µM in data set [1], 6.6 µM in data set [2], 7.2 µM in data set [3] and over 1430 µM in data set [5]. Moreover, the selectivity ratio in data set [6] is over 204.

Regarding `Clc1ccc(SSSc2ccc(Cl)cc2)cc1`, the values for the concentration for half-maximal inhibition (IC50) in data set [1], in data set [2] and in data set [3] were 0.63 µM, 2.1 µM and 2.5 µM, respectively.

As to `Oc1ccc(Cl)cc1SSSc1cc(Cl)ccc1O`, the IC50 in data set [1] was determined as 0.53 µM; in data set [2], 1.4 µM; in data set [3], 2.3 µM.

For `O=S(=O)(Nc1cccc(Cl)c1)c1ccccc1`, the half-maximal inhibitory concentration (IC50) in data set [1] was 195 µM; in data set [2], over 49.9 µM; in data set [3], over 49.9 µM; in data set [5], 31.3 µM. For the same compound, in data set [6], the selectivity ratio was under 0.62.

For the compound `O=S(=O)(Nc1ccc(C(F)(F)F)cc1)c1cc(Cl)sc1Cl`, the IC50 in data set [1] was 2.2 µM; in data set [2] it was over 49.9 µM; in data set [3], over 49.9 µM.

For the compound `C/C=C/CCCCCCCC(=O)NS(=O)(=O)c1ccc(N)cc1`, the 50% inhibitory concentration (IC50) is over 1000 µM in data set [1], over 49.9 µM in data set [2] and over 49.9 µM in data set [3].

As for `Oc1ccc(S)cc1Cl`, the figures for the IC50 in data set [1], in data set [2] and in data set [3] were 2.8 µM, 4.7 µM and 5.2 µM, respectively.

In the case of `Oc1ccc(Sc2ccc(O)cc2O)c(O)c1`, the IC50 in data set [1] was 10.8 µM; in data set [2] it was over 49.9 µM; in data set [3], over 49.9 µM.

For `O=S(=O)(c1ccc(O)cc1)c1cc(Cl)ccc1O`, the IC50 in data set [1] worked out at 115 µM; in data set [2] it was 45.7 µM; in data set [3], 38.6 µM; in data set [4], 80.8 µM; in data set [5] it was 107 µM. Besides, in data set [6], the selectivity ratio came out at 2.3.

`Nc1ncc(S(=O)(=O)c2ccc(NO)cc2)s1`: the IC50 is 22 µM in data set [1], over 55.3 µM in data set [2], 0.3 µM in data set [3] and over 55.3 µM in data set [4].

As to `CCOC(=O)c1cnccc1C`, the IC50 is 4.9 µM in data set [1], over 49.9 µM in data set [2] and over 49.9 µM in data set [3].

Regarding `CC(CN)CCC(C)(O)C(N)=O` (stereo not given), the figures for the IC50 in data set [1], in data set [2] and in data set [3] were 0.24 µM, 14.6 µM and 24.7 µM, respectively.

For the compound `C/C(=C/C(=O)OC(C)c1ccccc1)OP1(=O)OC(C)C(C)O1` (stereo not given), the IC50 in data set [1] was 25.8 µM; in data set [2], over 49.9 µM; in data set [3], 20.4 µM.

Regarding `COc1ccc(C(=O)CSS(=O)(=O)c2ccccc2)cc1`, the values for the IC50 in data set [1], in data set [2] and in data set [3] were 1.5 µM, 22.5 µM and 22.5 µM, respectively.

With `Cc1cccc(C)c1/C=C/S(=O)(=O)c1ccccc1`, the IC50 in data set [1] is 448 µM; in data set [2], over 50.1 µM; in data set [3] it was over 50.1 µM; in data set [5], 706 µM. The selectivity ratio in data set [6] was under 14.

Turning to `CC(C)(C)S(=O)(=O)CC(=O)c1ccc(Cl)cc1Cl`, the concentration for half-maximal inhibition (IC50) in data set [1] was 62.9 µM; in data set [2], 84.1 µM; in data set [3], 45.3 µM; in data set [4], over 204 µM; in data set [5], over 1620 µM. Further, in data set [6], the selectivity ratio is over 19.3.

As for `CCCCS(=O)(=O)CCOC(=O)c1ccc([N+](=O)[O-])cc1`, the IC50 in data set [1] is 0.32 µM; in data set [2], over 41.2 µM; in data set [3], over 41.2 µM; in data set [5], 33.6 µM. Further, the selectivity ratio in data set [6] is under 0.83.

On to `C/C(=C/c1ccccc1)S(=O)(=O)c1ccccc1`, for which the half-maximal inhibitory concentration (IC50) in data set [1] was 165 µM; in data set [2] it was over 50.1 µM; in data set [3], 28 µM; in data set [5], 205 µM. In addition, in data set [6], the selectivity ratio was under 4.1.

Take `Nc1ccc(S(=O)(=O)c2cc(O)c3ccccc3c2O)c(Cl)c1`: the IC50 in data set [1] worked out at 0.13 µM; in data set [2], 5.5 µM; in data set [3], 0.01 µM.

In the case of `CC(C)c1ccc(S(=O)(=O)c2ccc(C(C)C)cc2)cc1`, the IC50 is 22.5 µM in data set [1]; 23.5 µM in data set [2]; 18.5 µM in data set [3]; 32.7 µM in data set [4]; 7.3 µM in data set [5]. In addition, the selectivity ratio in data set [6] is 0.3.

Consider `Cc1ccc(S/C=C/S(=O)(=O)Cc2ccccc2)cc1`, for which the concentration for half-maximal inhibition (IC50) in data set [1] came out at 0.52 µM; in data set [2] it was 5.8 µM; in data set [3], 3 µM; in data set [5] it was 0.85 µM. Also, the selectivity ratio in data set [6] stood at 0.15.

With `O=[N+]([O-])c1cc(S(=O)(=O)Nc2cc(C(F)(F)F)cc(C(F)(F)F)c2)sc1Nc1cc(C(F)(F)F)cc(C(F)(F)F)c1`, the 50% inhibitory concentration (IC50) in data set [1] was 5.2 µM; in data set [2], 11.4 µM; in data set [3], 10.3 µM.

In the case of `O=c1ss/c(=N\c2ccccc2)n1-c1ccccc1`, the IC50 amounted to 0.5 µM in data set [1], 8 µM in data set [2] and 8 µM in data set [3].

With `Cc1ccc(SSSc2ccc(C)cc2)cc1`, the figures for the concentration for half-maximal inhibition (IC50) in data set [1], in data set [2] and in data set [3] were 1.4 µM, 1.4 µM and 1.5 µM, respectively.

`Cc1ccc(S(=O)(=O)c2cc(O)c3ccccc3c2O)cc1`: the half-maximal inhibitory concentration (IC50) was 0.38 µM in data set [1], 3.2 µM in data set [2], 3.6 µM in data set [3] and over 3180 µM in data set [5]. Besides, the selectivity ratio in data set [6] is over 1060.

Regarding `Oc1ccc(Cl)cc1SSc1cc(Cl)ccc1O`, the values for the 50% inhibitory concentration (IC50) in data set [1], in data set [2] and in data set [3] were 0.14 µM, 12 µM and 12.4 µM, respectively.

Regarding `Oc1c(Cl)cc(SSc2cc(Cl)c(O)c(Cl)c2Cl)c(Cl)c1Cl`, the concentration for half-maximal inhibition (IC50) in data set [1] is 0.24 µM; in data set [2], 5.5 µM; in data set [3], 3.9 µM.

For the compound `O=C(CN1CCN(c2ccc(CO)c(Br)c2)CC1)c1ccc([N+](=O)[O-])o1`, the 50% inhibitory concentration (IC50) in data set [1] came to 3.2 µM; in data set [2], 8.9 µM; in data set [3], 8.9 µM.

In the case of `NC1CCC(S(=O)(=O)c2cc(O)c3ccccc3c2O)CC1` (stereo not given), the IC50 in data set [1] came to 0.44 µM; in data set [2], 20.4 µM; in data set [3], 3.9 µM; in data set [5], 105 µM. Further, the selectivity ratio in data set [6] amounted to 5.3.

In the case of `CC(=O)Nc1ccc(S(=O)(=O)c2ccc(NC(=O)c3ccccc3O)cc2)cc1`, the half-maximal inhibitory concentration (IC50) in data set [1] is 48.1 µM; in data set [2], 20.7 µM; in data set [3], 29.2 µM; in data set [4], 31.7 µM; in data set [5] it was over 1620 µM. Further, the selectivity ratio in data set [6] was over 77.

With `Nc1nc(O)c2cc(S(=O)(=O)c3ccc4ccccc4c3)ccc2n1`, the IC50 was 18.3 µM in data set [1]; 1.2 µM in data set [2]; 0.43 µM in data set [3]; 1.4 µM in data set [4]; over 2850 µM in data set [5]. The selectivity ratio in data set [6] was over 2850.

With `Oc1ccc(Cl)cc1Sc1cc(Cl)ccc1O` [FENTICLOR], the IC50 in data set [1] is 3.1 µM; in data set [2] it was 21.5 µM; in data set [3], 20.5 µM.

Regarding `COc1ncnc(NS(=O)(=O)c2ccc(N)cc2)c1OC` [SULFADOXINE], the IC50 in data set [1] was over 1000 µM; in data set [2], 6.1 µM; in data set [3], 0.04 µM; in data set [5] it was over 1610 µM. Besides, the selectivity ratio in data set [6] was over 269.

For `C=C/C(C)=C/[C@@]1(C)SC(=O)C(C)=C1O` [THIOLACTOMYCIN], the results for the concentration for half-maximal inhibition (IC50) in data set [1], in data set [2] and in data set [3] were over 330 µM, 50 µM and 50 µM, respectively.
